Test results published in ChEMBL document CHEMBL1135932, “5'-Deoxy congeners of 9-(3-amido-3-deoxy-beta-D-xylofuranosyl)-N(6)-cyclopentyladenine: new adenosine A(1) receptor antagonists and inverse agonists” (J Med Chem, 2002).

Experiments:
Adenosine receptor A1 [1] = molecular target: T1, Adenosine receptor A1 (Rattus norvegicus, UniProt P25099); assay: Binding affinity at rat Adenosine A1 receptor in the presence of GTP
T1 sequence (P25099 whole entry): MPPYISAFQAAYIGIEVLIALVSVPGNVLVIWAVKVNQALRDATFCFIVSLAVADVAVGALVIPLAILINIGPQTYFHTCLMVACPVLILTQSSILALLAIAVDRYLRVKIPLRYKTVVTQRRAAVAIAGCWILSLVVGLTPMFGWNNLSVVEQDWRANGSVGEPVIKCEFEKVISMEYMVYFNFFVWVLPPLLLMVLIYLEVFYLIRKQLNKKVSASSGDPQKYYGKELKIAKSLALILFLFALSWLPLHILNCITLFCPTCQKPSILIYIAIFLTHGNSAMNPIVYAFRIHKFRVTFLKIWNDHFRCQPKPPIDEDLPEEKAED
Method in brief: (§1)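 GTP shift taken from these two Ki values. Done only for compounds giving >50% radioligand displacement at 10⁻⁶ M. At least three independent experiments in duplicate.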

Adenosine receptor A1 [2] = molecular target: T1, Adenosine receptor A1; assay: Binding affinity at rat Adenosine A1 receptor in the absence of GTP; method in brief: as §1
[3] = molecular target: T2, Adenosine receptor A1 (Homo sapiens) (UniProt P30542); assay: Forskolin-induced cAMP production at human Adenosine A1 receptor; assay type: functional
T2 sequence (whole entry): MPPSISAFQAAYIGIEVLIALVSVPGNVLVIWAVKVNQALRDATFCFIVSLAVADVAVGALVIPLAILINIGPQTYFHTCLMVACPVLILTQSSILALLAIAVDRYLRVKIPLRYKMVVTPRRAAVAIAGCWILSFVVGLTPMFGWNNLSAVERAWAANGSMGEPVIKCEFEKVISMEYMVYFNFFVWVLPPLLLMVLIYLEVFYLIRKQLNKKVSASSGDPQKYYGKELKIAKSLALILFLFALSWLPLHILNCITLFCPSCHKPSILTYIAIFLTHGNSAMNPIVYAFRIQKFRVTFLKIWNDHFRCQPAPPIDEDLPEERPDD
Method in brief: (§2)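 Human A1-expressing CHO cells seeded at 2 × 10⁵ cells/well. Next day, 30 min at 37 °C in Hepes-buffered medium pH 7.4 with adenosine deaminase (5 U/mL), cilostamide (50 μM) and rolipram (50 μM). […] Expressed as % of forskolin.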

Adenosine receptor A1 [4] = molecular target: T3, Adenosine receptor A1 (Homo sapiens, UniProt P30542); assay: Binding affinity at human Adenosine A1 receptor expressed in CHO cells; assay type: cell-based
T3 sequence (P30542 whole entry): T2 sequence (whole entry)
Method in brief: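 Membranes from CHO cells stably expressing human A1 receptor (~3 pmol/mg protein), 6 μg, incubated 1 h at 25 °C in 50 mM Tris HCl pH 7.4 with ~1.6 nM [³H]DPCPX and increasing test concentrations. Stopped by dilution in ice-cold buffer, then filtration. At least three independent experiments in duplicate.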

[5] = molecular target: T4, Adenosine receptor A1 (Rattus norvegicus) (UniProt P25099); assay: Percent displacement of radioligand at 10e-6 M from rat Adenosine A1 receptor
T4 sequence (whole entry): T1 sequence (P25099 whole entry)
Method in brief: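 Radioligand displacement by ligand at 10⁻⁶ M, using rat cortical membranes labelled with [³H]DPCPX.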

[6] = molecular target: T2, Adenosine receptor A1 (Homo sapiens); assay: Forskolin-induced cAMP production at human A1 adenosine receptor; assay type: functional; method in brief: as §2
Adenosine receptor A2a = Adenosine receptor A2a (Rattus norvegicus, UniProt P30543); assay: Binding affinity at rat Adenosine A2A receptor
Sequence of Adenosine receptor A2a (P30543 whole entry): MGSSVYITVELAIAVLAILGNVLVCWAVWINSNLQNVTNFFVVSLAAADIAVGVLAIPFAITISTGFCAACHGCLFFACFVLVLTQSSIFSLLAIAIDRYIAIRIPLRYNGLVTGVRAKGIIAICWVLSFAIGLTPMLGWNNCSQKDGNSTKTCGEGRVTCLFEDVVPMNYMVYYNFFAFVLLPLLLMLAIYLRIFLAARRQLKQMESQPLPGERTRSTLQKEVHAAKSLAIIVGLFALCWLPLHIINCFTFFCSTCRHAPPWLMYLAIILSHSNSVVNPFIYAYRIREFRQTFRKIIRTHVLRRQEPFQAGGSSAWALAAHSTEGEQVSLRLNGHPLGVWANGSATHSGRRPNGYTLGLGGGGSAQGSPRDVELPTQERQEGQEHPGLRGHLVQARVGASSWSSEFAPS
Method in brief: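 Rat striatal membranes with [³H]ZM241385 as radioligand. At least three independent experiments in duplicate.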

[7] = molecular target: T2, Adenosine receptor A1 (Homo sapiens); assay: Forskolin-induced cAMP production at human Adenosine A1 receptor receptor; assay type: functional; method in brief: as §2

Ki (Adenosine receptor A1 [1]) [nM] | Ki (Adenosine receptor A1 [2]) [nM] | Production [3] [%] | Ki (Adenosine receptor A1 [4]) [nM] | Compound | also measured
450 | 70 |  |  | C[C@H]1O[C@@H](n2cnc3c(NC4CCCC4)ncnc32)[C@H](O)[C@H]1O | 
70 | 98 | 182 | 971 | C[C@H]1O[C@@H](n2cnc3c(NC4CCCC4)ncnc32)[C@H](O)[C@H]1NC(=O)C1CCCC[C@H]1C(=O)c1cccs1 (some centres not stated) | 
38 | 55 | 148 | 419 | C[C@H]1O[C@@H](n2cnc3c(NC4CCCC4)ncnc32)[C@H](O)[C@H]1NC(=O)CCCc1cccs1 | 
114 | 138 |  |  | C[C@H]1O[C@@H](n2cnc3c(NC4CCCC4)ncnc32)[C@H](O)[C@H]1NC(=O)C1(c2ccccc2)CCCC1 | 
54 | 78 | 125 | 579 | O=C(N[C@@H]1[C@@H](O)[C@H](n2cnc3c(NC4CCCC4)ncnc32)O[C@@H]1CO)c1ccc(F)c(Cl)c1 | 
 | 112 | 135 | 773 | Cc1ccc(C(=O)N[C@@H]2[C@@H](O)[C@H](n3cnc4c(NC5CCCC5)ncnc43)O[C@@H]2CO)cc1F | 
 |  |  |  | C[C@H]1O[C@@H](n2cnc3c(NC4CCCC4)ncnc32)[C@H](O)[C@H]1NC(=O)c1ccc(F)c(Cl)c1 | Displacement [5]: 44%
17 | 24 |  | 137 | Cc1ccc(C(=O)N[C@@H]2[C@@H](O)[C@H](n3cnc4c(NC5CCCC5)ncnc43)O[C@@H]2CO)cc1C | Production [6]: 126%
470 | 110 |  |  | OC[C@H]1O[C@@H](n2cnc3c(NC4CCCC4)ncnc32)C[C@H]1O | 
 | 270 |  |  | CC(C)c1ccc(C(=O)N[C@@H]2[C@@H](O)[C@H](n3cnc4c(NC5CCCC5)ncnc43)O[C@@H]2C)cc1 | 
 |  |  |  | Cc1ccc(C(=O)N[C@@H]2[C@@H](O)[C@H](n3cnc4c(NC5CCCC5)ncnc43)O[C@@H]2C)cc1F | Dispacement [5]: 47%
210 | 286 |  |  | C[C@H]1O[C@@H](n2cnc3c(NC4CCCC4)ncnc32)[C@H](O)[C@H]1NC(=O)C1(c2ccccc2)CCCCC1 | 
 | 171 |  |  | CC(C)c1ccc(C(=O)N[C@@H]2[C@@H](O)[C@H](n3cnc4c(NC5CCCC5)ncnc43)O[C@@H]2CO)cc1 | Ki (Adenosine receptor A2a): 437 nM
 | 236 |  |  | Cc1ccc(C(=O)N[C@@H]2[C@@H](O)[C@H](n3cnc4c(NC5CCCC5)ncnc43)O[C@@H]2C)cc1C | 
46 | 67 | 152 | 630 | O=C(CCCc1cccs1)N[C@@H]1[C@@H](O)[C@H](n2cnc3c(NC4CCCC4)ncnc32)O[C@@H]1CO | 
259 | 279 |  | 1190 | Cn1cnc2c(NC3CCCC3)ncnc21 | Production [7]: 139%
 | 102 | 126 | 443 | O=C(N[C@@H]1[C@@H](O)[C@H](n2cnc3c(NC4CCCC4)ncnc32)O[C@@H]1CO)c1ccc2c(c1)OCO2 | 
 | 473 |  |  | C[C@H]1O[C@@H](n2cnc3c(NC4CCCC4)ncnc32)[C@H](O)[C@H]1NC(=O)CCCOc1ccccc1 | 
 |  | 157 |  | CCCn1c(=O)c2[nH]c(C3CCCC3)nc2n(CCC)c1=O | 
 | 240 |  |  | CCc1ccc(C(=O)N[C@@H]2[C@@H](O)[C@H](n3cnc4c(NC5CCCC5)ncnc43)O[C@@H]2C)cc1 | 
